Legend:
Format in all cases: functional
[1] = system: HT-29; assay: Cytotoxicity against human HT-29 cells assessed as cell growth at 10 uM after 48 hrs by SRB assay; settings: HT-29, 48 h, read-out: Activity
[2] = system: UACC-257; assay: (§1) Cytotoxicity against human UACC257 cells assessed as growth inhibition after 48 hrs by SRB assay
Method in brief: (§2)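 NCI 60-cell-line screen, two stages. Five-dose testing at […]. Cellular protein measured by sulforhodamine B colorimetry after 48 h drug exposure. A time-zero control and drug-free plates are used to derive GI50, TGI and LC50 from dose-response curves plotted as log10 concentration per cell line.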

[3] = as §1; settings: UACC-257, 48 h; method in brief: as §2
[4] = system: SR; assay: Cytotoxicity against human SR cells assessed as growth inhibition after 48 hrs by SRB assay; method in brief: as §2
[5] = system: HOP-62; assay: Cytotoxicity against human HOP62 cells assessed as growth inhibition after 48 hrs by SRB assay
Method in brief: (§3)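 NCI 60-cell-line five-dose screen at […]. Drug exposure was 48 h, followed by sulforhodamine B protein staining. GI50, TGI and LC50 were calculated against a time-zero control and untreated plates, with dose–response curves plotted from log10 concentration.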

[6] = system: RPMI-8226; assay: Cytotoxicity against human RPMI8226 cells assessed as growth inhibition after 48 hrs by SRB assay
Method in brief: (§4)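 NCI 60-cell-line screen, five-dose stage: each cell line exposed for 48 h to five concentrations spanning five log steps; cellular protein measured by sulforhodamine B colorimetry. A time-zero cell control and plates without drug are used to derive GI50, TGI and LC50 from log-concentration dose-response curves.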

[7] = system: NCI-H322M; assay: Cytotoxicity against human NCI-H322M cells assessed as growth inhibition after 48 hrs by SRB assay; method in brief: as §4
[8] = system: HCC 2998; assay: Cytotoxicity against human HCC2998 cells assessed as growth inhibition after 48 hrs by SRB assay; method in brief: as §3
[9] = system: IGROV-1; assay: Cytotoxicity against human IGROV1 cells assessed as growth inhibition after 48 hrs by SRB assay; method in brief: as §3
[10] = system: MDA-MB-435; assay: Cytotoxicity against human MDA-MB-435 cells assessed as growth inhibition after 48 hrs by SRB assay; method in brief: as §4
[11] = system: SF-295; assay: Cytotoxicity against human SF295 cells assessed as growth inhibition after 48 hrs by SRB assay; method in brief: as §4
[12] = system: TK-10; assay: Cytotoxicity against human TK10 cells assessed as growth inhibition after 48 hrs by SRB assay; method in brief: as §2
[13] = system: NCI-H522; assay: Cytotoxicity against human NCI-H522 cells assessed as growth inhibition after 48 hrs by SRB assay; method in brief: as §4
[14] = system: KM12; assay: Cytotoxicity against human KM12 cells assessed as growth inhibition after 48 hrs by SRB assay; method in brief: as §3
[15] = system: M14; assay: Cytotoxicity against human M14 cells assessed as growth inhibition after 48 hrs by SRB assay; method in brief: as §3
[16] = system: ACHN; assay: Cytotoxicity against human ACHN cells assessed as growth inhibition after 48 hrs by SRB assay; method in brief: as §3
[17] = system: OVCAR-3; assay: Cytotoxicity against human OVCAR3 cells assessed as cell growth at 10 uM after 48 hrs by SRB assay; settings: OVCAR-3, 48 h, read-out: Activity
Method in brief: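 First stage of the NCI 60 human tumour cell line screen: a single dose is tested against every line. Cell growth is read as cellular protein by sulforhodamine B colorimetry after 48 h of drug exposure, with reference to a time-zero control and to untreated plates.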

[18] = system: BT-549; assay: Cytotoxicity against human BT549 cells assessed as growth inhibition after 48 hrs by SRB assay; method in brief: as §3
[19] = system: HCT-15; assay: Cytotoxicity against human HCT15 cells assessed as growth inhibition after 48 hrs by SRB assay; method in brief: as §3
[20] = system: A498; assay: Cytotoxicity against human A498 cells assessed as growth inhibition after 48 hrs by SRB assay; method in brief: as §3
[21] = system: MDA-MB-468; assay: Cytotoxicity against human MDA-MB-468 cells assessed as growth inhibition after 48 hrs by SRB assay; method in brief: as §4
[22] = system: MOLT-4; assay: Cytotoxicity against human MOLT4 cells assessed as growth inhibition after 48 hrs by SRB assay; method in brief: as §4
[23] = system: MDA-MB-231; assay: Cytotoxicity against human MDA-MB-231 cells assessed as growth inhibition after 48 hrs by SRB assay; method in brief: as §4
[24] = system: SK-MEL-28; assay: Cytotoxicity against human SK-MEL-28 cells assessed as growth inhibition after 48 hrs by SRB assay; method in brief: as §4
[25] = system: SF-268; assay: Cytotoxicity against human SF268 cells assessed as growth inhibition after 48 hrs by SRB assay; method in brief: as §4
[26] = system: U-251; assay: Cytotoxicity against human U251 cells assessed as growth inhibition after 48 hrs by SRB assay; method in brief: as §2

Compound: CN(C)CCCSc1nc2ccc3c(c2[nH]1)C(=O)c1ccccc1C3=O
- growth at 10 µM [1]: 17.8%
- growth inhibition (GI) [2]: Dose-dependent effect
- GI50 [3]: 19.8 µM
- TGI [3]: 34.1 µM
- GI50 [4]: 0.43 µM
- TGI [4]: 3.47 µM
- growth inhibition (GI) [4]: Dose-dependent effect
- growth inhibition (GI) [5]: Dose-dependent effect
- GI50 ([5]; HOP-62, 48 h): 5.9 µM
- TGI ([5]; HOP-62, 48 h): 21.2 µM
- growth inhibition (GI) [6]: Dose-dependent effect
- GI50 ([6]; RPMI-8226, 48 h): 1.25 µM
- TGI ([6]; RPMI-8226, 48 h): 4.62 µM
- GI50 [7]: 0.72 µM
- TGI [7]: 20.6 µM
- growth inhibition (GI) [7]: Dose-dependent effect
- growth inhibition (GI) [8]: Dose-dependent effect
- GI50 ([8]; HCC 2998, 48 h): 4.14 µM
- TGI ([8]; HCC 2998, 48 h): 17.7 µM
- CC50 ([8]; HCC 2998, 48 h, read-out: LC50 (the source's name)): 43.4 µM
- growth inhibition (GI) [9]: Dose-dependent effect
- GI50 ([9]; IGROV-1, 48 h): 0.329 µM
- TGI ([9]; IGROV-1, 48 h): 12.8 µM
- growth inhibition (GI) [10]: Dose-dependent effect
- GI50 ([10]; MDA-MB-435, 48 h): 10.4 µM
- TGI ([10]; MDA-MB-435, 48 h): 22.2 µM
- growth inhibition (GI) [11]: Dose-dependent effect
- GI50 ([11]; SF-295, 48 h): 14.8 µM
- TGI ([11]; SF-295, 48 h): 28.4 µM
- growth inhibition (GI) [12]: Dose-dependent effect
- GI50 ([12]; TK-10, 48 h): 1.37 µM
- TGI ([12]; TK-10, 48 h): 13.5 µM
- growth inhibition (GI) [13]: Dose-dependent effect
- GI50 ([13]; NCI-H522, 48 h): 12.2 µM
- TGI ([13]; NCI-H522, 48 h): 24.9 µM
- CC50 ([13]; NCI-H522, 48 h, read-out: LC50 (the source's name)): 50.5 µM
- growth inhibition (GI) [14]: Dose-dependent effect
- GI50 ([14]; KM12, 48 h): 1.96 µM
- TGI ([14]; KM12, 48 h): 7.24 µM
- CC50 ([14]; KM12, 48 h, read-out: LC50 (the source's name)): 27.4 µM
- growth inhibition (GI) [15]: Dose-dependent effect
- GI50 ([15]; M14, 48 h): 7.05 µM
- TGI ([15]; M14, 48 h): 20.7 µM
- GI50 [16]: 1.74 µM
- TGI [16]: 15 µM
- growth inhibition (GI) [16]: Dose-dependent effect
- CC50 ([16]; read-out: LC50 (the source's name)): 38.7 µM
- growth at 10 µM [17]: 59.3%
- growth inhibition (GI) [18]: Dose-dependent effect
- GI50 ([18]; BT-549, 48 h): 9.13 µM
- TGI ([18]; BT-549, 48 h): 21.8 µM
- growth inhibition (GI) [19]: Dose-dependent effect
- GI50 ([19]; HCT-15, 48 h): 0.68 µM
- TGI ([19]; HCT-15, 48 h): 15 µM
- growth inhibition (GI) [20]: Dose-dependent effect
- GI50 ([20]; A498, 48 h): 12.1 µM
- TGI ([20]; A498, 48 h): 24.8 µM
- CC50 ([20]; A498, 48 h, read-out: LC50 (the source's name)): 51 µM
- growth inhibition (GI) [21]: Dose-dependent effect
- GI50 ([21]; MDA-MB-468, 48 h): < 0.01 µM
- TGI ([21]; MDA-MB-468, 48 h): 0.439 µM
- growth inhibition (GI) [22]: Dose-dependent effect
- GI50 ([22]; MOLT-4, 48 h): 2.06 µM
- TGI ([22]; MOLT-4, 48 h): 6.6 µM
- growth inhibition (GI) [23]: Dose-dependent effect
- GI50 ([23]; MDA-MB-231, 48 h): 4.96 µM
- TGI ([23]; MDA-MB-231, 48 h): 19.3 µM
- growth inhibition (GI) [24]: Dose-dependent effect
- GI50 ([24]; SK-MEL-28, 48 h): 13.5 µM
- TGI ([24]; SK-MEL-28, 48 h): 26.3 µM
- growth inhibition (GI) [25]: Dose-dependent effect
- GI50 ([25]; SF-268, 48 h): 4.34 µM
- TGI ([25]; SF-268, 48 h): 17.7 µM
- growth inhibition (GI) [26]: Dose-dependent effect
- GI50 ([26]; U-251, 48 h): 10.1 µM
- TGI ([26]; U-251, 48 h): 22 µM
- CC50 ([26]; U-251, 48 h, read-out: LC50 (the source's name)): 48 µM
